Laboratory results as given in PMC5696082 (Analytical biochemistry, 2017).

Experiments:
hCE1 = target: T1, hCE1 (Homo sapiens, UniProt P23141); assay: Limit of detection and quantification for hCE1 using partially purified enzyme; format: biochemical; conditions: for LOD for hCE1: S/N > 3; for LOD for hCE1 / LOQ for hCE1: [S] = 50 µM; for LOQ for hCE1: S/N > 9
T1 sequence (P23141 18-567): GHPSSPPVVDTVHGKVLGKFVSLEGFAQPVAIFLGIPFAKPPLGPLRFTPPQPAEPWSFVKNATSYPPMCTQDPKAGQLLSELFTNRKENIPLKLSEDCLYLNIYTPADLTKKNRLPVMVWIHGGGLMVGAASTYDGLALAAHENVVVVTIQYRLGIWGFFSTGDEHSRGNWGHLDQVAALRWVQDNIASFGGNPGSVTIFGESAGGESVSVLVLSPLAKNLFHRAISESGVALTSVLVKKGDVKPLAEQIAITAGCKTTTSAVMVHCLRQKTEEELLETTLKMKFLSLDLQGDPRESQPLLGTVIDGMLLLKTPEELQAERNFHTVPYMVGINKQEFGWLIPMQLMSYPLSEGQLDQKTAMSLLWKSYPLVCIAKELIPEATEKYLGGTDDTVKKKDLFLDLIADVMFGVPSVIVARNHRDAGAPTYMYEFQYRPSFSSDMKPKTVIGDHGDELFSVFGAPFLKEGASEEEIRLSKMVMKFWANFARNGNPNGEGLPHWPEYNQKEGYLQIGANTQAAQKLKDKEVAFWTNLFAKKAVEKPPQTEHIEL
Procedure, shortened: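 Partially purified recombinant hCE1, without any matrix, diluted into wells with substrate at 50 µM. Assay run in 100 mM sodium phosphate, pH 8, 0.1 mg/mL BSA, 1% DMSO, at 37°C. S/N taken as mean signal of enzyme wells over the SD of […], quadruplicates in one experiment. LOD set as the lowest level with S/N > 3; LOQ as S/N > 9.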

Liver S9 = assay: Substrate hydrolysis by pooled tissue S9, liver; format: biochemical, human
Procedure, shortened: (§1)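 Commercial pooled human tissue S9 fraction added to substrate at 50 µM final in 100 mM sodium phosphate, pH 8.0, 0.1 mg/mL BSA. Fluorescence monitored every 30 s for at least 10 min at 37°C. Specific activity given as the mean of triplicates in one experiment, or mean ± standard deviation of 3 independent experiments run in triplicate.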

Intestine S9 = assay: Substrate hydrolysis by pooled tissue S9, intestine; format: biochemical, human
Procedure, shortened: as §1

[1] = Kinetic mode (30 s intervals for 30 minutes)

Structure (SMILES): CCCCC(C)CCC(=O)Nc1ccc(OC)nc1C (stereo not drawn) [4-MOMMP, N-(6-methoxy-2-methylpyridin-3-yl)-4-methyloctanamide]
- Time over which hCE1 hydrolysis remained linear (hCE1): at least 24 hours
- LOD for hCE1 (hCE1; Endpoint mode 1 hour): 0.06 ng
- LOQ for hCE1 (hCE1; Endpoint mode 1 hour): 2.0 ng
- LOD for hCE1 (hCE1; Endpoint mode 4 hours): 0.03 ng
- LOQ for hCE1 (hCE1; Endpoint mode 4 hours): 0.12 ng
- LOD for hCE1 (hCE1; Endpoint mode 24 hours): 0.008 ng
- LOQ for hCE1 (hCE1; Endpoint mode 24 hours): 0.03 ng
- LOD for hCE1 (hCE1; [1]): 3.9 ng
- LOQ for hCE1 (hCE1; [1]): 16 ng
- Limit of quantification for hCE1, fold higher than CMNA (hCE1; kinetic mode, short time (<30 minutes)): 4 fold
- Hydrolysis Specific Activity (Liver S9): 5.5 ± 0.4 pmol/min/µg
- Hydrolysis Specific Activity (Intestine S9): <0.05 pmol/min/µg
